Assay results: paper PMC4415995 (Advances in Therapy, 2015)
Like-named read-outs stand apart in the source and are kept apart here. Marks after values point to notes of the source that are not given here.

Columns and labels:
[1] = tested on: Japanese patients with T2DM; details: cited from earlier work
healthy Japanese males = details: healthy subjects on luseogliflozin; cited from earlier work
[2] = tested on: Japanese patients with T2DM; assay: Serum insulin concentrations, 7-day once-daily dosing; format: in vivo, human
[3] = tested on: Japanese patients with T2DM; assay: Clinical laboratory tests and vital signs, 7-day once-daily dosing; format: in vivo, human
Outline: (§1)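 Randomized, single-blind, placebo-controlled, parallel-group study in Japanese T2DM outpatients (HbA1c 6.9–10.5%, FPG ≥126 mg/dL, stable diet 4 weeks, age 20–74 y). Test compound 0.5, 1, 2.5 or 5 mg or placebo was given orally once daily for 7 days before breakfast. Safety set was all dosed patients. AEs were coded in MedDRA 12.1 and graded mild/moderate/severe, with drug relation judged by the investigator. Labs, vital signs, body weight and ECG were also recorded.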

[4] = tested on: Japanese patients with T2DM; assay: Adverse events, 7-day once-daily dosing; format: in vivo, human; details: for ALT increased / Blood urine present / Constipation / Dermatitis contact / Diarrhea / Headache / Pruritus / γ-GTP increased: N = 8
Outline: as §1

SGLT1 = details: SGLT2 vs SGLT1; cited from earlier work

## CCOc1ccc(Cc2cc([C@@H]3S[C@H](CO)[C@@H](O)[C@H](O)[C@H]3O)c(OC)cc2C)cc1 [Luseogliflozin, (1S)-1,5-anhydro-1-[5-(4-ethoxybenzyl)-2-methoxy-4-methylphenyl]-1-thio-D-glucitol]
[1]; 0.5 mg, Phase II, 1/60
  incidence of hypoglycemia: 1.7%
[1]; 2.5 mg, Phase III, 1/79
  incidence of AEs related to genital infection: 1.3%
  incidence of hypoglycemia: 1.3%
[1]; 2.5 mg, Phase III, 2/79
  incidence of pollakiuria: 2.5%
[1]; 2.5 mg, Phase III, 6/79
  incidence of AEs related to renal function: 7.6%
[1]; 2.5 mg, over 24 weeks of treatment
  body weight change: -2.70 kg
[1]; 5 mg, Phase II, 1/54
  incidence of hypoglycemia: 1.9%
[1]; Phase III study
  episodes of volume depletion: no episodes
Healthy Japanese males
  mean UGE: 58.0 g/day
[2]; 0.5 mg OD, Day 1
  Serum insulin AUC0–4h (after breakfast): 95.0 ± 33.9 μIU h/mL
  Serum insulin AUC0–4h (after breakfast) LS mean difference vs placebo (95% CI): −13.8 (−43.1, 15.6) μIU h/mL
[2]; 0.5 mg OD, Day 7
  Serum insulin AUC0–4h (after breakfast): 81.4 ± 39.4 μIU h/mL
  Serum insulin AUC0–4h (after breakfast) LS mean difference vs placebo (95% CI): −32.3 (−62.8, −1.82)* μIU h/mL
[2]; 1 mg OD, Day 1
  Serum insulin AUC0–4h (after breakfast): 161 ± 67.9 μIU h/mL
  Serum insulin AUC0–4h (after breakfast) LS mean difference vs placebo (95% CI): −12.1 (−39.4, 15.3) μIU h/mL
[2]; 1 mg OD, Day 7
  Serum insulin AUC0–4h (after breakfast): 125 ± 43.4 μIU h/mL
  Serum insulin AUC0–4h (after breakfast) LS mean difference vs placebo (95% CI): −36.1 (−64.5, −7.72)* μIU h/mL
[2]; 2.5 mg OD, Day 1
  Serum insulin AUC0–4h (after breakfast): 101 ± 56.1 μIU h/mL
  Serum insulin AUC0–4h (after breakfast) LS mean difference vs placebo (95% CI): −32.7 (−60.4, −4.93)* μIU h/mL
[2]; 2.5 mg OD, Day 7
  Serum insulin AUC0–4h (after breakfast): 75.1 ± 29.4 μIU h/mL
  Serum insulin AUC0–4h (after breakfast) LS mean difference vs placebo (95% CI): −56.7 (−85.4, −27.9)* μIU h/mL
[2]; 5 mg OD, Day 1
  Serum insulin AUC0–4h (after breakfast): 190 ± 118 μIU h/mL
  Serum insulin AUC0–4h (after breakfast) LS mean difference vs placebo (95% CI): −17.0 (−44.8, 10.8) μIU h/mL
[2]; 5 mg OD, Day 7
  Serum insulin AUC0–4h (after breakfast): 157 ± 82.5 μIU h/mL
  Serum insulin AUC0–4h (after breakfast) LS mean difference vs placebo (95% CI): −28.6 (−57.5, 0.198) μIU h/mL
[3]; 0.5 mg OD, Day 1
  Cystatin C, change from baseline: -0.040 ± 0.018 mg/L
  DBP, change from baseline: 3.0 ± 5.2 mmHg
  Hematocrit, change from baseline: −1.14 ± 0.73%
  SBP, change from baseline: −1.7 ± 6.0 mmHg
  Serum calcium, change from baseline: -0.19 ± 0.12 mg/dL
  Serum phosphorus, change from baseline: 0.30 ± 0.40 mg/dL
  Urinary NAG, change from baseline: −0.31 ± 0.67 U/L
  Urinary calcium, change from baseline: 0.01 ± 0.04 g/day
  Urinary phosphorus, change from baseline: -0.13 ± 0.10 g/day
  Urinary type IV collagen, change from baseline: −0.40 ± 1.08 μg/g creatinine
  Urinary uric acid, change from baseline: 0.04 ± 0.05 g/day
  Urinary β2-microglobulin, change from baseline: -12.4 ± 25.2 µg/L
[3]; 0.5 mg OD, Day 7
  Cystatin C, change from baseline: -0.067 ± 0.029 mg/L
  DBP, change from baseline: 3.1 ± 3.8 mmHg
  Hematocrit, change from baseline: −2.20 ± 0.95%
  SBP, change from baseline: −5.9 ± 3.8 mmHg
  Serum calcium, change from baseline: -0.24 ± 0.05 mg/dL
  Serum phosphorus, change from baseline: 0.16 ± 0.40 mg/dL
  Urinary NAG, change from baseline: −0.06 ± 0.80 U/L
  Urinary calcium, change from baseline: 0.01 ± 0.04 g/day
  Urinary phosphorus, change from baseline: -0.04 ± 0.13 g/day
  Urinary type IV collagen, change from baseline: −0.21 ± 1.25 μg/g creatinine
  Urinary uric acid, change from baseline: -0.01 ± 0.07 g/day
  Urinary β2-microglobulin, change from baseline: -7.4 ± 27.1 µg/L
[3]; 1 mg OD, Day 1
  Cystatin C, change from baseline: 0.005 ± 0.077 mg/L
  DBP, change from baseline: 0.4 ± 4.9 mmHg
  Hematocrit, change from baseline: −1.26 ± 0.86%
  SBP, change from baseline: 3.5 ± 9.6 mmHg
  Serum calcium, change from baseline: -0.19 ± 0.16 mg/dL
  Serum phosphorus, change from baseline: 0.57 ± 0.32 mg/dL
  Urinary NAG, change from baseline: −0.33 ± 0.99 U/L
  Urinary calcium, change from baseline: 0.00 ± 0.00 g/day
  Urinary phosphorus, change from baseline: -0.13 ± 0.10 g/day
  Urinary type IV collagen, change from baseline: −0.44 ± 0.61 μg/g creatinine
  Urinary uric acid, change from baseline: 0.08 ± 0.07 g/day
  Urinary β2-microglobulin, change from baseline: -8.5 ± 31.3 µg/L
[3]; 1 mg OD, Day 7
  Cystatin C, change from baseline: -0.061 ± 0.043 mg/L
  DBP, change from baseline: −0.8 ± 6.6 mmHg
  Hematocrit, change from baseline: −2.68 ± 0.89%
  SBP, change from baseline: −2.4 ± 12.8 mmHg
  Serum calcium, change from baseline: -0.41 ± 0.14 mg/dL
  Serum phosphorus, change from baseline: 0.20 ± 0.21 mg/dL
  Urinary NAG, change from baseline: 0.73 ± 0.80 U/L
  Urinary calcium, change from baseline: 0.00 ± 0.00 g/day
  Urinary phosphorus, change from baseline: 0.00 ± 0.13 g/day
  Urinary type IV collagen, change from baseline: 0.66 ± 1.22 μg/g creatinine
  Urinary uric acid, change from baseline: -0.03 ± 0.20 g/day
  Urinary β2-microglobulin, change from baseline: 17.3 ± 54.9 µg/L
[3]; 2.5 mg OD, Day 1
  Cystatin C, change from baseline: 0.016 ± 0.060 mg/L
  DBP, change from baseline: −4.3 ± 5.6 mmHg
  Hematocrit, change from baseline: −0.58 ± 1.48%
  SBP, change from baseline: −5.6 ± 9.5 mmHg
  Serum calcium, change from baseline: -0.15 ± 0.23 mg/dL
  Serum phosphorus, change from baseline: 0.68 ± 0.23 mg/dL
  Urinary NAG, change from baseline: −0.68 ± 1.33 U/L
  Urinary calcium, change from baseline: -0.01 ± 0.04 g/day
  Urinary phosphorus, change from baseline: -0.24 ± 0.07 g/day
  Urinary type IV collagen, change from baseline: −0.05 ± 1.13 μg/g creatinine
  Urinary uric acid, change from baseline: -0.01 ± 0.04 g/day
  Urinary β2-microglobulin, change from baseline: -11.0 ± 44.9 µg/L
[3]; 2.5 mg OD, Day 7
  Cystatin C, change from baseline: -0.064 ± 0.054 mg/L
  DBP, change from baseline: −6.1 ± 5.6 mmHg
  Hematocrit, change from baseline: −2.89 ± 1.81%
  SBP, change from baseline: −8.8 ± 10.9 mmHg
  Serum calcium, change from baseline: -0.40 ± 0.27 mg/dL
  Serum phosphorus, change from baseline: 0.38 ± 0.29 mg/dL
  Urinary NAG, change from baseline: −0.08 ± 1.26 U/L
  Urinary calcium, change from baseline: 0.00 ± 0.05 g/day
  Urinary phosphorus, change from baseline: -0.03 ± 0.17 g/day
  Urinary type IV collagen, change from baseline: 0.21 ± 1.85 μg/g creatinine
  Urinary uric acid, change from baseline: -0.06 ± 0.07 g/day
  Urinary β2-microglobulin, change from baseline: 5.5 ± 44.0 µg/L
[3]; 5 mg OD, Day 1
  Cystatin C, change from baseline: 0.028 ± 0.042 mg/L
  DBP, change from baseline: 0.6 ± 6.0 mmHg
  Hematocrit, change from baseline: −0.54 ± 0.85%
  SBP, change from baseline: −1.3 ± 12.5 mmHg
  Serum calcium, change from baseline: -0.10 ± 0.20 mg/dL
  Serum phosphorus, change from baseline: 1.08 ± 0.37 mg/dL
  Urinary NAG, change from baseline: −0.81 ± 1.01 U/L
  Urinary calcium, change from baseline: -0.01 ± 0.04 g/day
  Urinary phosphorus, change from baseline: -0.24 ± 0.11 g/day
  Urinary type IV collagen, change from baseline: 0.11 ± 0.97 μg/g creatinine
  Urinary uric acid, change from baseline: 0.08 ± 0.12 g/day
  Urinary β2-microglobulin, change from baseline: -1.3 ± 13.5 µg/L
[3]; 5 mg OD, Day 7
  Cystatin C, change from baseline: -0.027 ± 0.065 mg/L
  DBP, change from baseline: −3.1 ± 6.0 mmHg
  Hematocrit, change from baseline: −1.66 ± 1.99%
  SBP, change from baseline: −11.3 ± 11.8 mmHg
  Serum calcium, change from baseline: -0.16 ± 0.45 mg/dL
  Serum phosphorus, change from baseline: 0.42 ± 0.39 mg/dL
  Urinary NAG, change from baseline: −0.11 ± 1.18 U/L
  Urinary calcium, change from baseline: -0.03 ± 0.05 g/day
  Urinary phosphorus, change from baseline: -0.01 ± 0.14 g/day
  Urinary type IV collagen, change from baseline: 0.31 ± 1.26 μg/g creatinine
  Urinary uric acid, change from baseline: 0.01 ± 0.10 g/day
  Urinary β2-microglobulin, change from baseline: 1.4 ± 20.3 µg/L
[4]; 0.5 mg OD for 7 days
  ALT increased: 0 number of subjects
  Blood urine present: 0 number of subjects
  Constipation: 1 number of subjects
  Dermatitis contact: 0 number of subjects
  Diarrhea: 1 number of subjects
  Headache: 1 number of subjects
  Pruritus: 1 number of subjects
  γ-GTP increased: 0 number of subjects
[4]; 1 mg OD for 7 days
  ALT increased: 0 number of subjects
  Blood urine present: 0 number of subjects
  Constipation: 0 number of subjects
  Dermatitis contact: 1 number of subjects
  Diarrhea: 0 number of subjects
  Headache: 0 number of subjects
  Pruritus: 0 number of subjects
  γ-GTP increased: 0 number of subjects
[4]; 2.5 mg OD for 7 days
  ALT increased: 1 number of subjects
  Blood urine present: 0 number of subjects
  Constipation: 0 number of subjects
  Dermatitis contact: 0 number of subjects
  Diarrhea: 0 number of subjects
  Headache: 0 number of subjects
  Pruritus: 0 number of subjects
  γ-GTP increased: 1 number of subjects
[4]; 5 mg OD for 7 days
  ALT increased: 0 number of subjects
  Blood urine present: 1 number of subjects
  Constipation: 0 number of subjects
  Dermatitis contact: 0 number of subjects
  Diarrhea: 0 number of subjects
  Headache: 1 number of subjects
  Pruritus: 0 number of subjects
  γ-GTP increased: 0 number of subjects
[4]; 0.5-5 mg OD for 7 days
  episodes of hypoglycemia: no episodes
  serious AEs or AEs leading to discontinuation: no serious AEs
  severity of adverse events: mild
  urinary tract/genital infection: no episodes
SGLT1
  IC50 for SGLT2 lower than IC50 for SGLT1 (selectivity): 1765 fold
